# Source: ChEMBL document CHEMBL4689842, “EUbOPEN Chemogenomics Library wave 1” (2021)
# System: HEK-293T
# Assay: Multiplex assay against HEK293T;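 on Population Tubulin-Different-Phenotype (%): share of the cells with healthy nuclei that show this phenotype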
# Assay type: toxicity, cell-based
# Details: human
# Method in brief: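 Cells stained live at seeding with Hoechst33342, BioTracker Green Microtubule Cytoskeleton Dye, MitoTracker Red and Annexin V Alexa Fluor 680 were imaged on a CQ1 microscope at 37°C and 5% CO2 after compound addition. Their classification by CellPathfinder machine-learning gating ran from Hoechst high-intensity objects versus normal cells, to healthy, pyknosed or fragmented nuclei among normal cells, to mitotic or apoptotic among pyknosed cells. Tubulin, mitochondrial-mass and membrane-permeability phenotypes are per cents of healthy-nucleus cells.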
# [1] = 12 h, 1 µM, compound concentration 1 uM, replicate 1
# [2] = 12 h, 1 µM, compound concentration 1 uM, replicate 2
# [3] = 12 h, 10 µM, compound concentration 10 uM, replicate 1
# [4] = 12 h, 10 µM, compound concentration 10 uM, replicate 2
# [5] = 24 h, 1 µM, compound concentration 1 uM, replicate 1
# [6] = 24 h, 1 µM, compound concentration 1 uM, replicate 2
# [7] = 24 h, 10 µM, compound concentration 10 uM, replicate 1
# [8] = 24 h, 10 µM, compound concentration 10 uM, replicate 2
# [9] = 48 h, 1 µM, compound concentration 1 uM, replicate 1
# [10] = 48 h, 1 µM, compound concentration 1 uM, replicate 2
# [11] = 48 h, 10 µM, compound concentration 10 uM, replicate 1
# [12] = 48 h, 10 µM, compound concentration 10 uM, replicate 2
compound,measurement,setting,value
Cc1nc(Nc2n[nH]c3c2CN(C(=O)N[C@H](CN(C)C)c2ccccc2)C3(C)C)c2sccc2n1 [PF-03758309],Population Apoptotic (%),[1],22%
same,Population Fragmented Nuclei (%),[1],12%
same,Population Healthy Nuclei (%),[1],65%
same,Population Hoechst High Intensity Objects (%),[1],12%
same,Population Membrane Permeable-Phenotype (%),[1],2%
same,Population Mitochondria Different-Phenotype (%),[1],5%
same,Population Mitotic Cells (%),[1],77%
same,Population Normal (%),[1],87%
same,Population Pyknosed Nuclei (%),[1],22%
same,Population Tubulin-Different-Phenotype (%),[1],3%
same,Total Cell Count,[1],616
same,Population Apoptotic (%),[2],8%
same,Population Fragmented Nuclei (%),[2],5%
same,Population Healthy Nuclei (%),[2],87%
same,Population Hoechst High Intensity Objects (%),[2],3%
same,Population Membrane Permeable-Phenotype (%),[2],0%
same,Population Mitochondria Different-Phenotype (%),[2],14%
same,Population Mitotic Cells (%),[2],91%
same,Population Normal (%),[2],96%
same,Population Pyknosed Nuclei (%),[2],6%
same,Population Tubulin-Different-Phenotype (%),[2],6%
same,Total Cell Count,[2],1340
same,Population Apoptotic (%),[3],27%
same,Population Fragmented Nuclei (%),[3],16%
same,Population Healthy Nuclei (%),[3],49%
same,Population Hoechst High Intensity Objects (%),[3],17%
same,Population Membrane Permeable-Phenotype (%),[3],12%
same,Population Mitochondria Different-Phenotype (%),[3],21%
same,Population Mitotic Cells (%),[3],72%
same,Population Normal (%),[3],82%
same,Population Pyknosed Nuclei (%),[3],33%
same,Population Tubulin-Different-Phenotype (%),[3],45%
same,Total Cell Count,[3],604
same,Population Apoptotic (%),[4],24%
same,Population Fragmented Nuclei (%),[4],3%
same,Population Healthy Nuclei (%),[4],79%
same,Population Hoechst High Intensity Objects (%),[4],6%
same,Population Membrane Permeable-Phenotype (%),[4],10%
same,Population Mitochondria Different-Phenotype (%),[4],46%
same,Population Mitotic Cells (%),[4],75%
same,Population Normal (%),[4],93%
same,Population Pyknosed Nuclei (%),[4],16%
same,Population Tubulin-Different-Phenotype (%),[4],87%
same,Total Cell Count,[4],1040
same,Population Apoptotic (%),[5],23%
same,Population Fragmented Nuclei (%),[5],9%
same,Population Healthy Nuclei (%),[5],76%
same,Population Hoechst High Intensity Objects (%),[5],9%
same,Population Membrane Permeable-Phenotype (%),[5],3%
same,Population Mitochondria Different-Phenotype (%),[5],4%
same,Population Mitotic Cells (%),[5],76%
same,Population Normal (%),[5],90%
same,Population Pyknosed Nuclei (%),[5],13%
same,Population Tubulin-Different-Phenotype (%),[5],6%
same,Total Cell Count,[5],623
same,Population Apoptotic (%),[6],4%
same,Population Fragmented Nuclei (%),[6],8%
same,Population Healthy Nuclei (%),[6],84%
same,Population Hoechst High Intensity Objects (%),[6],3%
same,Population Membrane Permeable-Phenotype (%),[6],4%
same,Population Mitochondria Different-Phenotype (%),[6],11%
same,Population Mitotic Cells (%),[6],95%
same,Population Normal (%),[6],96%
same,Population Pyknosed Nuclei (%),[6],6%
same,Population Tubulin-Different-Phenotype (%),[6],21%
same,Total Cell Count,[6],1640
same,Population Apoptotic (%),[7],27%
same,Population Fragmented Nuclei (%),[7],15%
same,Population Healthy Nuclei (%),[7],52%
same,Population Hoechst High Intensity Objects (%),[7],14%
same,Population Mitochondria Different-Phenotype (%),[7],24%
same,Population Mitotic Cells (%),[7],72%
same,Population Normal (%),[7],85%
same,Population Pyknosed Nuclei (%),[7],31%
same,Population Tubulin-Different-Phenotype (%),[7],47%
same,Total Cell Count,[7],627
same,Population Apoptotic (%),[8],14%
same,Population Fragmented Nuclei (%),[8],4%
same,Population Healthy Nuclei (%),[8],81%
same,Population Hoechst High Intensity Objects (%),[8],7%
same,Population Membrane Permeable-Phenotype (%),[8],8%
same,Population Mitochondria Different-Phenotype (%),[8],47%
same,Population Mitotic Cells (%),[8],85%
same,Population Normal (%),[8],92%
same,Population Pyknosed Nuclei (%),[8],14%
same,Population Tubulin-Different-Phenotype (%),[8],89%
same,Total Cell Count,[8],1130
COc1ncc(-c2ccc3nccc(-c4ccnnc4)c3c2)cc1NS(=O)(=O)c1ccc(F)cc1F [OMIPALISIB],Population Apoptotic (%),[1],60%
same,Population Fragmented Nuclei (%),[1],17%
same,Population Healthy Nuclei (%),[1],18%
same,Population Hoechst High Intensity Objects (%),[1],20%
same,Population Membrane Permeable-Phenotype (%),[1],2%
same,Population Mitochondria Different-Phenotype (%),[1],81%
same,Population Mitotic Cells (%),[1],39%
same,Population Normal (%),[1],80%
same,Population Pyknosed Nuclei (%),[1],64%
same,Population Tubulin-Different-Phenotype (%),[1],24%
same,Total Cell Count,[1],255
same,Population Apoptotic (%),[2],27%
same,Population Fragmented Nuclei (%),[2],8%
same,Population Healthy Nuclei (%),[2],14%
same,Population Hoechst High Intensity Objects (%),[2],6%
same,Population Membrane Permeable-Phenotype (%),[2],0%
same,Population Mitochondria Different-Phenotype (%),[2],37%
same,Population Mitotic Cells (%),[2],72%
same,Population Normal (%),[2],93%
same,Population Pyknosed Nuclei (%),[2],77%
same,Population Tubulin-Different-Phenotype (%),[2],16%
same,Total Cell Count,[2],180
same,Population Apoptotic (%),[3],62%
same,Population Fragmented Nuclei (%),[3],12%
same,Population Healthy Nuclei (%),[3],20%
same,Population Hoechst High Intensity Objects (%),[3],22%
same,Population Membrane Permeable-Phenotype (%),[3],0%
same,Population Mitochondria Different-Phenotype (%),[3],97%
same,Population Mitotic Cells (%),[3],37%
same,Population Normal (%),[3],77%
same,Population Pyknosed Nuclei (%),[3],67%
same,Population Tubulin-Different-Phenotype (%),[3],39%
same,Total Cell Count,[3],238
same,Population Apoptotic (%),[4],34%
same,Population Fragmented Nuclei (%),[4],4%
same,Population Healthy Nuclei (%),[4],12%
same,Population Hoechst High Intensity Objects (%),[4],6%
same,Population Membrane Permeable-Phenotype (%),[4],5%
same,Population Mitochondria Different-Phenotype (%),[4],42%
same,Population Mitotic Cells (%),[4],65%
same,Population Normal (%),[4],93%
same,Population Pyknosed Nuclei (%),[4],83%
same,Population Tubulin-Different-Phenotype (%),[4],26%
same,Total Cell Count,[4],161
same,Population Apoptotic (%),[5],47%
same,Population Fragmented Nuclei (%),[5],21%
same,Population Healthy Nuclei (%),[5],6%
same,Population Hoechst High Intensity Objects (%),[5],22%
same,Population Mitochondria Different-Phenotype (%),[5],71%
same,Population Mitotic Cells (%),[5],52%
same,Population Normal (%),[5],77%
same,Population Pyknosed Nuclei (%),[5],71%
same,Population Tubulin-Different-Phenotype (%),[5],50%
same,Total Cell Count,[5],280
same,Population Apoptotic (%),[6],29%
same,Population Fragmented Nuclei (%),[6],5%
same,Population Healthy Nuclei (%),[6],14%
same,Population Hoechst High Intensity Objects (%),[6],6%
same,Population Membrane Permeable-Phenotype (%),[6],0%
same,Population Mitochondria Different-Phenotype (%),[6],40%
same,Population Mitotic Cells (%),[6],70%
same,Population Normal (%),[6],93%
same,Population Pyknosed Nuclei (%),[6],79%
same,Population Tubulin-Different-Phenotype (%),[6],24%
same,Total Cell Count,[6],178
same,Population Apoptotic (%),[7],53%
same,Population Fragmented Nuclei (%),[7],14%
same,Population Healthy Nuclei (%),[7],20%
same,Population Hoechst High Intensity Objects (%),[7],24%
same,Population Membrane Permeable-Phenotype (%),[7],2%
same,Population Mitochondria Different-Phenotype (%),[7],91%
same,Population Mitotic Cells (%),[7],46%
same,Population Normal (%),[7],75%
same,Population Pyknosed Nuclei (%),[7],64%
same,Population Tubulin-Different-Phenotype (%),[7],52%
same,Total Cell Count,[7],228
same,Population Apoptotic (%),[8],37%
same,Population Fragmented Nuclei (%),[8],5%
same,Population Healthy Nuclei (%),[8],19%
same,Population Hoechst High Intensity Objects (%),[8],11%
same,Population Membrane Permeable-Phenotype (%),[8],3%
same,Population Mitochondria Different-Phenotype (%),[8],57%
same,Population Mitotic Cells (%),[8],63%
same,Population Normal (%),[8],88%
same,Population Pyknosed Nuclei (%),[8],75%
same,Population Tubulin-Different-Phenotype (%),[8],46%
same,Total Cell Count,[8],150
same,Population Fragmented Nuclei (%),[9],30%
same,Population Healthy Nuclei (%),[9],5%
same,Population Hoechst High Intensity Objects (%),[9],22%
same,Population Membrane Permeable-Phenotype (%),[9],0%
same,Population Mitochondria Different-Phenotype (%),[9],75%
same,Population Normal (%),[9],77%
same,Population Pyknosed Nuclei (%),[9],64%
same,Population Tubulin-Different-Phenotype (%),[9],41%
same,Total Cell Count,[9],286
same,Population Apoptotic (%),[10],44%
same,Population Fragmented Nuclei (%),[10],7%
same,Population Healthy Nuclei (%),[10],36%
same,Population Hoechst High Intensity Objects (%),[10],7%
same,Population Membrane Permeable-Phenotype (%),[10],1%
same,Population Mitochondria Different-Phenotype (%),[10],40%
same,Population Mitotic Cells (%),[10],55%
same,Population Normal (%),[10],92%
same,Population Pyknosed Nuclei (%),[10],55%
same,Population Tubulin-Different-Phenotype (%),[10],35%
same,Total Cell Count,[10],181
same,Population Apoptotic (%),[11],40%
same,Population Fragmented Nuclei (%),[11],20%
same,Population Healthy Nuclei (%),[11],24%
same,Population Hoechst High Intensity Objects (%),[11],21%
same,Population Membrane Permeable-Phenotype (%),[11],5%
same,Population Mitochondria Different-Phenotype (%),[11],76%
same,Population Mitotic Cells (%),[11],59%
same,Population Normal (%),[11],78%
same,Population Pyknosed Nuclei (%),[11],55%
same,Population Tubulin-Different-Phenotype (%),[11],57%
same,Total Cell Count,[11],202
same,Population Apoptotic (%),[12],38%
same,Population Fragmented Nuclei (%),[12],8%
same,Population Healthy Nuclei (%),[12],38%
same,Population Hoechst High Intensity Objects (%),[12],7%
same,Population Membrane Permeable-Phenotype (%),[12],0%
same,Population Mitochondria Different-Phenotype (%),[12],49%
same,Population Mitotic Cells (%),[12],61%
same,Population Normal (%),[12],92%
same,Population Pyknosed Nuclei (%),[12],54%
same,Population Tubulin-Different-Phenotype (%),[12],54%
same,Total Cell Count,[12],163
